Source: ChEMBL document CHEMBL1158805, “Neurotoxic meroditerpenoids from the tropical marine brown alga Stypopodium flabelliforme” (J Nat Prod, 2005)

Legend:
[1] = Increase in calcium influx in Sprague-Dawley rat CGN measured every 6 seconds for 24 mins by FLIPR assay; format: functional
Method in brief: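 Cerebellar granule neurons from 8-day-old Sprague-Dawley rat cerebella were used at 10-13 days in culture. Cells were loaded 1 h at 37 °C with 4 µM fluo-3 AM and 0.04% pluronic acid in Locke's buffer (pH 7.4), washed, then read by FLIPR (488 nm excitation, 500-560 nm emission). Baseline was read every 3 s for 1 min, readings stayed at 3 s for 2 min after addition, then every 6 s, 24 min total. Response was AUC (trapezoid rule); EC50 came from a logistic fit.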

[2] = Cytotoxicity against mouse Neuro2a cells after 48 hrs by MTT assay; format: functional; conditions: N2a, read-out: LC50 (the source's name)
Method in brief: (§1)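 Cells seeded at 6000/well in RPMI 1640 with 10% FBS. After 24 h, compound in DMSO, diluted in serum-free medium, was added (DMSO under 1% final). Viability was read by MTT reduction after 48 h, giving LC50.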

[3] = system: NCI-H460; assay: Cytotoxicity against human NCI-H460 cells after 48 hrs by MTT assay; format: functional; conditions: NCI-H460, 48 h, read-out: LC50 (the source's name); method in brief: as §1
[4] = system: Neuro2a; assay: Inhibition of voltage-gated sodium channel in mouse Neuro2a cells after 22 hrs; format: cell-based
[5] = Cytotoxicity against Sprague-Dawley rat CGN assessed as LDH efflux after 2 hrs; conditions: CGN (primary cells from Sprague-Dawley rat), read-out: LC50
Method in brief: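 Primary cerebellar granule neurons from 8-day-old Sprague-Dawley rats in BME with 25 mM KCl, 10 µM cytosine arabinoside added after 18-24 h, used at 10-13 days in culture. Washed into Locke's buffer (pH 7.4, 1% DMSO) and exposed to compound (1-100 µM) for 2 h at 22 °C. LDH released to medium assayed. Logistic fit of concentration-response; triplicate, repeated twice.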

[6] = Cytotoxicity against Sprague-Dawley rat CGN assessed as LDH efflux after 2 hrs in presence of tetrodotoxin; format: ADME
[7] = system: Artemia salina; assay: Toxicity in Artemia salina after 24 hrs; format: organism-based; conditions: in vivo
Method in brief: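 About 15 hatched Artemia salina per well in roughly 5 mL of artificial seawater, with sample added in 50 µL EtOH. Held 24 h at 28 °C, then live and dead shrimp counted. Run in duplicate.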

Row | SMILES | EC50 [1] | CC50 [2] | CC50 [3] | Activity [4] | CC50 at 2 h [5] | Activity [6] | LC90 [7]
1 | C[C@H]1CC[C@@H]2[C@@]3(C)CC[C@H](O)C(C)(C)[C@@H]3CC[C@@]2(C)[C@]12Cc1c(O)c(O)cc(C=O)c1O2 | 100 µM |  |  |  |  |  | 
2 | CC1=CC(=O)C2=C(C[C@H]3[C@@]4(C)CC[C@H]5C(C)(C)[C@@H](O)CC[C@@]5(C)[C@H]4CC[C@]23C)C1=O [FLABELLINONE] |  | 2 µM | 14 µM | 7 µM |  |  | 
3 | COc1c(C)cc(O)c2c1C[C@H]1[C@@]3(C)CC[C@H]4C(C)(C)[C@@H](O)CC[C@@]4(C)[C@H]3CC[C@]21C [FLABELLINOL] |  | 2 µM | 9 µM | 2 µM |  |  | 
4 | CC1=CC(=O)C(=O)C2=C1O[C@@]1(C2)[C@@H](C)CC[C@@H]2[C@@]3(C)CC[C@H](O)C(C)(C)C3CC[C@]21C (stereo partly specified) [STYPOLDIONE] | 27.8 µM |  |  |  | 37.4 µM | Active | 
5 | COC1=CC(C)=C2O[C@@]3(CC2(OO)C1=O)[C@@H](O)CC[C@@H]1[C@@]2(C)CC[C@H](O)C(C)(C)[C@@H]2CC[C@]13C (stereo partly specified) [STYPOHYDROPEROXIDE] |  | > 21 µM | > 25 µM |  |  |  | 
6 | Cc1cc(O)cc2c1O[C@]1(C)CC[C@@H]3[C@](C)(CC[C@H]4C(C)(C)[C@@H](O)CC[C@]34C)[C@H]1C2 |  | 2 µM | 24 µM | 0.7 µM |  |  | 24 µM
